Measured values reported in ChEMBL document CHEMBL1221240, “An efficient one-pot synthesis of heterocycle-fused 1,2,3-triazole derivatives as anti-cancer agents” (Bioorg Med Chem Lett, 2010).
In brackets after ≈: the same amount, converted by molar mass.

Columns and labels:
Format in all cases: functional, cell-based
A-431 = experiment: Cytotoxicity against human A431 cells by MTT assay
Summary of the method: (§1)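 In vitro MTT assay on human tumour cells: myeloid leukaemia K562 and HL-60, ovarian carcinoma Skov-3, epidermoid carcinoma A431, and lung adenocarcinoma A549. IC50 is the concentration that lowers optical density of treated cells by 50% relative to untreated cells. Values are means of three independent determinations.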

HepG2 = experiment: Cytotoxicity against human HepG2 cells by MTT assay
HL-60 = experiment: Cytotoxicity against human HL60 cells by MTT assay; summary of the method: as §1
SK-OV-3 = experiment: Cytotoxicity against human SKOV3 cells by MTT assay; summary of the method: as §1
A549 = experiment: Cytotoxicity against human A549 cells by MTT assay; summary of the method: as §1
K562 = experiment: Cytotoxicity against human K562 cells by MTT assay; summary of the method: as §1

Row | SMILES | IC50 (A-431) | IC50 (HepG2) | IC50 (HL-60) | IC50 (SK-OV-3) | IC50 (A549) | IC50 (K562)
1 | COc1ccc(C(=O)c2nnn3c2NCCC3)cc1 | 64.4 µg/mL (≈ 249 µM) | > 200 µg/mL | > 200 µg/mL | 190 µg/mL (≈ 736 µM) | > 200 µg/mL | 3.4 µg/mL (≈ 13.2 µM)
2 | COc1ccc(C(=O)c2nnn3c2OCC3)cc1 | 1.9 µg/mL (≈ 7.75 µM) | > 200 µg/mL | 21.1 µg/mL (≈ 86 µM) | 9.6 µg/mL (≈ 39.1 µM) | 58 µg/mL (≈ 237 µM) | 1 µg/mL (≈ 4.08 µM)
3 | Cc1ccc(C(=O)c2nnn3c2NCCC3)cc1 | > 200 µg/mL | > 200 µg/mL | > 200 µg/mL | 124 µg/mL (≈ 512 µM) | > 200 µg/mL | 1.5 µg/mL (≈ 6.19 µM)
4 | COc1ccc(C(=O)c2nnn3c2NCC3)cc1 | > 200 µg/mL | > 200 µg/mL | > 200 µg/mL | 159 µg/mL (≈ 651 µM) | > 200 µg/mL | 2.8 µg/mL (≈ 11.5 µM)
5 | O=C(c1ccccc1)c1nnn2c1NCC2 | > 200 µg/mL | > 200 µg/mL | > 200 µg/mL | > 200 µg/mL | > 200 µg/mL | 92 µg/mL (≈ 429 µM)
6 | O=C(c1ccc(Cl)cc1)c1nnn2c1NCCC2 | > 200 µg/mL | > 200 µg/mL | > 200 µg/mL | > 200 µg/mL | > 200 µg/mL | 3.2 µg/mL (≈ 12.2 µM)
7 | Cc1ccc(C(=O)c2nnn3c2NCC3)cc1 | > 200 µg/mL | > 200 µg/mL | > 200 µg/mL | > 200 µg/mL | > 200 µg/mL | 9.4 µg/mL (≈ 41.2 µM)
8 | O=C(c1ccc(Cl)cc1)c1nnn2c1NCC2 | 57.6 µg/mL (≈ 232 µM) | > 200 µg/mL | > 200 µg/mL | > 200 µg/mL | > 200 µg/mL | 16.1 µg/mL (≈ 64.7 µM)
9 | CC(=O)c1nnn2c1NCC2 | > 200 µg/mL | > 200 µg/mL | > 200 µg/mL | > 200 µg/mL | > 200 µg/mL | > 200 µg/mL
10 | O=C(c1ccccc1)c1nnn2c1NCCC2 | > 200 µg/mL | > 200 µg/mL | > 200 µg/mL | > 200 µg/mL | > 200 µg/mL | 28.6 µg/mL (≈ 125 µM)
11 | O=C(c1ccccc1)c1nnn2c1OCC2 | 10.8 µg/mL (≈ 50.2 µM) | > 200 µg/mL | 17.2 µg/mL (≈ 79.9 µM) | 66.1 µg/mL (≈ 307 µM) | 78 µg/mL (≈ 362 µM) | > 200 µg/mL
12 | O=C(c1ccc(Cl)cc1)c1nnn2c1OCC2 | 3.8 µg/mL (≈ 15.2 µM) | > 200 µg/mL | 6.5 µg/mL (≈ 26 µM) | 8.6 µg/mL (≈ 34.4 µM) | 42 µg/mL (≈ 168 µM) | > 200 µg/mL
13 | Cc1ccc(C(=O)c2nnn3c2OCC3)cc1 | 12.7 µg/mL (≈ 55.4 µM) | 198 µg/mL (≈ 864 µM) | 13.7 µg/mL (≈ 59.8 µM) | 8.5 µg/mL (≈ 37.1 µM) | 79 µg/mL (≈ 345 µM) | 127 µg/mL (≈ 554 µM)
